*1 amine or outer side, *2 acyl side, *3 side chain or, on linkers, in order; H or OH if unused. Where a SMILES comes first, the peptide text is derived from it. Bridges are numbered along the chain shown (N, C = ends). X1 = O=C(CC1(S[*:2])CCCCC1)[*:1]; X4 = C[C@H](S[*:2])C(=O)[*:1]
Experiments:
Homo sapiens = organism: Homo sapiens; experiment: Inhibition of 10 uM ADP induced platelet aggregation in human platelet rich citreated plasma (PRP); type: functional
Outline: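 Aggregation is read as the increase in light transmission in an aggregometer, with platelets used within 3 h of collection. IC50 comes from regression of dose-response curves for inhibition of maximal aggregation, adjusted against a standard run in each experiment.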

Integrin alpha-V/beta-5 = Integrin alpha-V/beta-5 (Homo sapiens, UniProt P06756+P18084); experiment: Binding affinity against integrin alpha V-beta5 in enzyme linked immunosorbent assay (ELISA); type: protein-complex assay
Outline: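 It is added to wells coated with human vitronectin in 0.1 M carbonate, pH 9.6, with 10-fold serial peptide dilutions for 3 h at room temperature. Detection uses rabbit anti-VnR, HRP anti-rabbit IgG and o-phenylenediamine/H2O2.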

[1] = target: Integrin alpha-IIb/beta-3 (Homo sapiens, UniProt P05106+P08514); experiment: Binding affinity against integrin alpha 2b-beta 3 in enzyme linked immunosorbent assay (ELISA); type: protein-complex assay
Outline: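 Purified human platelet αIIbβ3 (from outdated platelets, octyl glucoside extract) in TBS with 20 mM octyl glucoside, 2 mM MgCl2 and 2 mM CaCl2 binds to plate-coated human fibrinogen (10 µg/mL in TBS) with 10-fold serial peptide dilutions for 3 h at room temperature. Bound receptor is detected with rabbit anti-αIIbβ3, then HRP anti-rabbit IgG, with o-phenylenediamine/H2O2 at pH 5.0. IC50 is reported.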

Integrin alpha-V/beta-5, sequence (P06756 31-889 limits assumed): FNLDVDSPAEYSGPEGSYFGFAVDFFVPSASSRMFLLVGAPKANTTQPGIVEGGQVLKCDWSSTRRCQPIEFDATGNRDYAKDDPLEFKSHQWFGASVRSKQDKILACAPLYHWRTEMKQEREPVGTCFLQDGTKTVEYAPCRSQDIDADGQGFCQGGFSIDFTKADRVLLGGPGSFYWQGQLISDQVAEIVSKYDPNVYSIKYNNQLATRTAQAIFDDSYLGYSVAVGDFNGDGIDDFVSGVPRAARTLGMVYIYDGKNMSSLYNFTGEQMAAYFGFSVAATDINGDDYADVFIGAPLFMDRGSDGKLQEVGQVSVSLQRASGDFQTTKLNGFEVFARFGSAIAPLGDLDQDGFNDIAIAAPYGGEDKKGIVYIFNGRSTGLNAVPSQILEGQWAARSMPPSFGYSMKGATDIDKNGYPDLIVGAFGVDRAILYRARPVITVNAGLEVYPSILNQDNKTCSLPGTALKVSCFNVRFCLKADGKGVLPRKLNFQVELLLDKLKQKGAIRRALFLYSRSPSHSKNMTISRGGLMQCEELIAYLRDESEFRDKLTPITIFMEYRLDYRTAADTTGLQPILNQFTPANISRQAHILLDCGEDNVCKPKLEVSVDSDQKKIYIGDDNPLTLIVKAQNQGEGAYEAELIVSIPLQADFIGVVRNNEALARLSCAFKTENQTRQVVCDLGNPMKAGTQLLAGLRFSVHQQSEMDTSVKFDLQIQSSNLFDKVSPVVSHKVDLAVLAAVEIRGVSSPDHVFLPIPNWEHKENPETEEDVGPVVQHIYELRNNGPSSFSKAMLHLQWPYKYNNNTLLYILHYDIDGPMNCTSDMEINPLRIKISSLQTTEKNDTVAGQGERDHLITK
Integrin alpha-V/beta-5, sequence (P06756 891-1048 limits assumed): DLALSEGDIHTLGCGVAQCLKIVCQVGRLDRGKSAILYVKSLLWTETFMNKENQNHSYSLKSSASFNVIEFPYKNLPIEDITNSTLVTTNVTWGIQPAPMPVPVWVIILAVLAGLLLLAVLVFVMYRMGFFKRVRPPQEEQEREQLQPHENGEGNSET
Integrin alpha-V/beta-5, sequence (P18084 24-799 limits assumed): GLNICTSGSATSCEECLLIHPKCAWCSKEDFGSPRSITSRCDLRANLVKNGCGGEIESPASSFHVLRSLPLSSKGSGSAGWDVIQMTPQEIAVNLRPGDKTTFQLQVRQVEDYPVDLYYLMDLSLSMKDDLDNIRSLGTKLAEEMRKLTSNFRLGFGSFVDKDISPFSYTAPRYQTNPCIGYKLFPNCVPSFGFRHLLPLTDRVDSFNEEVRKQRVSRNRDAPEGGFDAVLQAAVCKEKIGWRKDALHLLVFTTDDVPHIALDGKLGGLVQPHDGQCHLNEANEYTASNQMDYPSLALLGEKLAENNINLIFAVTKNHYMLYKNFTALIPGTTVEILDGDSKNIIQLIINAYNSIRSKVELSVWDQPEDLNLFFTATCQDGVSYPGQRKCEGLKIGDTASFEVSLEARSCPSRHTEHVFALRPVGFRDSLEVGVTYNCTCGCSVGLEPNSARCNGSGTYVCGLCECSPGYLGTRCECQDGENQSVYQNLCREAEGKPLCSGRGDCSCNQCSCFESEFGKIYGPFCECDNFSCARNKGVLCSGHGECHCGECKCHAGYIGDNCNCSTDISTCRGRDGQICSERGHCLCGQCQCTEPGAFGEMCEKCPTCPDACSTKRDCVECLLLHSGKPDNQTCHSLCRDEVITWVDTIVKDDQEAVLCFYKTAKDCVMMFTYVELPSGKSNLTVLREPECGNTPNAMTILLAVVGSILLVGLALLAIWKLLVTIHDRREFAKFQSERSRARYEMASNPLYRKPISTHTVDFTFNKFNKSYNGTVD
Integrin alpha-IIb/beta-3, sequence (P05106 27-788 limits assumed): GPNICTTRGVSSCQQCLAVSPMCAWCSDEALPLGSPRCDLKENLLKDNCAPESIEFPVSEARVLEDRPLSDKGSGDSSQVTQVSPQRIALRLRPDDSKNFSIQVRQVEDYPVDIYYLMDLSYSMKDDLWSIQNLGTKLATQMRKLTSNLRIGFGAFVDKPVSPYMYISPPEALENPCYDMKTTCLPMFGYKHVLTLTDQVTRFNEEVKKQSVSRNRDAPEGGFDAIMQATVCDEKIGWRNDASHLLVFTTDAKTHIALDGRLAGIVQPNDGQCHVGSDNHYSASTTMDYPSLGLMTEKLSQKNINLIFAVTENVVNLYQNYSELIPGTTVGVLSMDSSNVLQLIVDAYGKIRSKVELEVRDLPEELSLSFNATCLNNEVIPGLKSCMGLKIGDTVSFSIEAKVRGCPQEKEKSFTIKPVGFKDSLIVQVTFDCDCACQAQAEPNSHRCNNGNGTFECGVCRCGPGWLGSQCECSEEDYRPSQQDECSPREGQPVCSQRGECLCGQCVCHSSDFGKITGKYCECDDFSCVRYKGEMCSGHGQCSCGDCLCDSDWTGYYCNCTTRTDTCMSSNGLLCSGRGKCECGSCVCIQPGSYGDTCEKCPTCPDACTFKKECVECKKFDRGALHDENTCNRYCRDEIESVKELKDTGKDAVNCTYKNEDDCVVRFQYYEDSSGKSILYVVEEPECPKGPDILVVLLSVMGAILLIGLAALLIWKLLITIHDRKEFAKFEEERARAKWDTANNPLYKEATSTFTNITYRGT
Integrin alpha-IIb/beta-3, sequence (P08514 32-887 limits assumed): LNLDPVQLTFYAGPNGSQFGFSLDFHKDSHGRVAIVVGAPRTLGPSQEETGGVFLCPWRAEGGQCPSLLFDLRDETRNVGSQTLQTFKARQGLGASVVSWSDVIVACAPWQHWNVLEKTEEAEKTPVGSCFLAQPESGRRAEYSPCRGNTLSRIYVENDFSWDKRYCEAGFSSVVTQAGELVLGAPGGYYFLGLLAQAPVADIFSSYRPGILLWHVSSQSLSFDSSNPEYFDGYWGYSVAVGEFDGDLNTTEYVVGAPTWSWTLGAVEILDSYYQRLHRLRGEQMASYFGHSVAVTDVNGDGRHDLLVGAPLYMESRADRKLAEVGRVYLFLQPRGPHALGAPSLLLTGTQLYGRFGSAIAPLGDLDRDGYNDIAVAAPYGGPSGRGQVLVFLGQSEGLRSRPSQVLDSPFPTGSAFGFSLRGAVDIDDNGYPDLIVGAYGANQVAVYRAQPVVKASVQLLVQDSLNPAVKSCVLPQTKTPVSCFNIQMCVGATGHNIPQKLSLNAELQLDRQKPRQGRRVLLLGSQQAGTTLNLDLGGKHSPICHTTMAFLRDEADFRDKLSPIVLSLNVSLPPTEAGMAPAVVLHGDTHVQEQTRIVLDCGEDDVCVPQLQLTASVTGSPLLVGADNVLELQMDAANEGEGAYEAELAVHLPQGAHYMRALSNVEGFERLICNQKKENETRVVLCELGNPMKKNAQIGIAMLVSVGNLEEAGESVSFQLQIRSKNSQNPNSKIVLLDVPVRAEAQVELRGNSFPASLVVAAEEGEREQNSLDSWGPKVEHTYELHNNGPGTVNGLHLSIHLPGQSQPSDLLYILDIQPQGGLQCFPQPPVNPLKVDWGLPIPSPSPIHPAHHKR
Integrin alpha-IIb/beta-3, sequence (P08514 891-1039 limits assumed): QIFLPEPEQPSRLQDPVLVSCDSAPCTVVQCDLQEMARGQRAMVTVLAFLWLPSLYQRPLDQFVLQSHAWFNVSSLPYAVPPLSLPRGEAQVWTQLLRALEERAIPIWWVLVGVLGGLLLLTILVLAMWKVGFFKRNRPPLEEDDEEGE

SMILES	IC50 (Homo sapiens)	IC50 (Integrin alpha-V/beta-5)	IC50 [1]
COc1ccc(C[C@@H]2NC(=O)[C@H](CC(=O)O)NC(=O)CNC(=O)[C@H](CCCN=C(N)N)NC(=O)[C@H](Cc3c[nH]cn3)NC(=O)[C@H](CC(N)=O)NC(=O)[C@@H](NC(=O)[C@@H](N)CCCN=C(N)N)C3(CCCCC3)SSC[C@@H](C(=O)N[C@@H](CCCN=C(N)N)C(=O)O)NC(=O)[C@H](CCCN=C(N)N)NC2=O)cc1	0.99 µM	–	–
COc1ccc(C[C@@H]2NC(=O)[C@H](CC(=O)O)NC(=O)CNC(=O)[C@H](CCCN=C(N)N)NC(=O)[C@H](Cc3c[nH]cn3)NC(=O)[C@H](CC(=O)O)NC(=O)[C@@H](NC(=O)[C@@H](N)CCCN=C(N)N)C3(CCCCC3)SSC[C@@H](C(=O)N[C@@H](CCCN=C(N)N)C(=O)O)NC(=O)[C@H](CCCN=C(N)N)NC2=O)cc1	2.75 µM	7.2 µM	–
COc1ccc(C[C@@H]2NC(=O)[C@H](CC(=O)O)NC(=O)CNC(=O)[C@H](CCCN=C(N)N)NC(=O)[C@H](Cc3c[nH]cn3)NC(=O)[C@H](CO)NC(=O)[C@@H](NC(=O)[C@@H](N)CCCN=C(N)N)C3(CCCCC3)SSC[C@@H](C(=O)N[C@@H](CCCN=C(N)N)C(=O)O)NC(=O)[C@H](CCCN=C(N)N)NC2=O)cc1	0.95 µM	6.6 µM	–
COc1ccc(C[C@@H]2NC(=O)[C@H](CC(=O)O)NC(=O)CNC(=O)[C@H](CCCNC(=N)N)NC(=O)[C@@H]3CCCN3C(=O)[C@H](CC(N)=O)NC(=O)[C@@H](NC(C)=O)CSSC[C@@H](C(N)=O)NC(=O)[C@H](CCC(=O)O)NC2=O)cc1	–	9.47 µM	–
COc1ccc(C[C@@H]2NC(=O)[C@H](CC(=O)O)NC(=O)CNC(=O)[C@H](CCCN=C(N)N)NC(=O)[C@@H]3CCCN3C(=O)[C@H](CC(N)=O)NC(=O)[C@@H](NC(C)=O)C3(CCCCC3)SSC[C@@H](C(N)=O)NC(=O)[C@H](CCCN=C(N)N)NC2=O)cc1 [listing 2 of 2 here]	0.15 µM	–	–
N=C(N)NCCC[C@H](NC(=O)[C@@H]1CSSC2(CCCCC2)[C@H](NC(=O)[C@@H](N)CCCNC(=N)N)C(=O)NCC(=O)N[C@@H](Cc2c[nH]cn2)C(=O)N[C@@H](CCCNC(=N)N)C(=O)NCC(=O)N[C@@H](CC(=O)O)C(=O)N[C@@H](CCc2ccccc2)C(=O)N[C@@H](CCCNC(=N)N)C(=O)N1)C(=O)O	0.6 µM	–	–
CCCCOc1ccc(C[C@@H]2NC(=O)[C@H](CC(=O)O)NC(=O)CNC(=O)[C@H](CCCNC(=N)N)NC(=O)[C@@H]3CCCN3C(=O)[C@H](CC(N)=O)NC(=O)[C@@H](NC(C)=O)CSSC[C@@H](C(N)=O)NC(=O)[C@H](CCCNC(=N)N)NC2=O)cc1	0.1 µM	10 µM	–
COc1ccc(C[C@@H]2NC(=O)[C@H](CC(=O)O)NC(=O)CNC(=O)[C@H](CCCNC(=N)N)NC(=O)[C@@H]3CCCN3C(=O)[C@H](CC(N)=O)NC(=O)[C@@H](NC(C)=O)CSSC[C@@H](C(N)=O)NC(=O)[C@H](CC(C)C)NC2=O)cc1	7.6 µM	7.14 µM	–
COc1ccc(C[C@@H]2NC(=O)[C@H](CC(=O)O)NC(=O)CNC(=O)[C@H](CCCNC(=N)N)NC(=O)[C@@H]3CCCN3C(=O)[C@H](CC(N)=O)NC(=O)[C@@H](NC(C)=O)CSSC[C@@H](C(N)=O)NC(=O)[C@H](CCCCN)NC2=O)cc1	–	5.82 µM	–
COc1ccc(C[C@@H]2NC(=O)[C@H](CC(=O)O)NC(=O)CNC(=O)[C@H](CCCNC(=N)N)NC(=O)[C@@H](Cc3ccc(O)cc3)NC(=O)CNC(=O)[C@@H](NC(=O)[C@@H](N)CCCNC(=N)N)C3(CCCCC3)SSC[C@@H](C(=O)N[C@@H](CCCNC(=N)N)C(=O)O)NC(=O)[C@H](CCCNC(=N)N)NC2=O)cc1	0.52 µM	10 µM	–
COc1ccc(C[C@@H]2NC(=O)[C@H](CC(=O)O)NC(=O)CNC(=O)[C@H](CCCCN)NC(=O)[C@@H]3CCCN3C(=O)[C@H](CC(N)=O)NC(=O)[C@@H](NC(C)=O)CSSC[C@@H](C(N)=O)NC(=O)[C@H](CCCN=C(N)N)NC2=O)cc1	0.7 µM	–	–
CC[C@H](C)[C@@H]1NC(=O)[C@@H](NC(C)=O)CSSC[C@@H](C(N)=O)NC(=O)[C@H](CCCN=C(N)N)NC(=O)[C@H](Cc2ccc(O)cc2)NC(=O)[C@H](CC(=O)O)NC(=O)CNC(=O)[C@H](CCCN=C(N)N)NC(=O)[C@@H]2CCCN2C1=O (Ac-CIPRGDYRC-NH2; disulfide 1-9)	0.33 µM	–	–
COc1ccc(C[C@@H]2NC(=O)[C@H](CC(=O)O)NC(=O)CNC(=O)[C@H](CCCN=C(N)N)NC(=O)[C@@H]3CCCN3C(=O)[C@H](CC(N)=O)NC(=O)CC3(CCCCC3)SSC[C@@H](C(N)=O)NC(=O)[C@H](CCCN=C(N)N)NC2=O)cc1 (NPRGDY(Me)RC-NH2; linker N-8 via X1)	0.17 µM	4.9 µM	–
COc1ccc(C[C@@H]2NC(=O)[C@H](CC(=O)O)NC(=O)CNC(=O)[C@H](CCCN=C(N)N)NC(=O)[C@@H]3CCCN3C(=O)[C@H](CC(N)=O)NC(=O)[C@H](C)SSC[C@@H](C(N)=O)NC(=O)[C@H](CCCN=C(N)N)NC2=O)cc1 (NPRGDY(Me)RC-NH2; linker N-8 via X4)	0.17 µM	–	–
CC(C)C[C@@H]1NC(=O)[C@H](CC(=O)O)NC(=O)CNC(=O)[C@H](CCCNC(=N)N)NC(=O)[C@H](Cc2c[nH]cn2)NC(=O)CNC(=O)[C@H](NC(=O)CN)C(C)(C)SSC[C@@H](C(=O)N[C@@H](C)C(=O)O)NC(=O)[C@H](CCCNC(=N)N)NC1=O (stereo in doubt; 1)	–	8.26 µM	–
CC(C)C[C@@H]1NC(=O)[C@H](CC(=O)O)NC(=O)CNC(=O)[C@H](CCCNC(=N)N)NC(=O)[C@H](Cc2c[nH]cn2)NC(=O)CNC(=O)[C@H](NC(=O)CN)C(C)(C)SSC[C@@H](C(=O)N[C@@H](C)C(=O)O)NC(=O)[C@H](CCCNC(=N)N)NC1=O (stereo in doubt; 2)	–	–	0.15 µM

Other lines, results leading:

IC50 (Homo sapiens)	IC50 (Integrin alpha-V/beta-5)	IC50 [1]	SMILES
0.85 µM	8.8 µM	–	COc1ccc(C[C@@H]2NC(=O)[C@H](CC(=O)O)NC(=O)CNC(=O)[C@H](CCCNC(=N)N)NC(=O)[C@H](Cc3ccc(O)cc3)NC(=O)CNC(=O)[C@@H](NC(=O)[C@@H](N)CCCNC(=N)N)C3(CCCCC3)SSC[C@@H](C(=O)N[C@@H](CCCNC(=N)N)C(=O)O)NC(=O)[C@H](CCCNC(=N)N)NC2=O)cc1
0.4 µM	–	–	COc1ccc(C[C@@H]2NC(=O)[C@H](CC(=O)O)NC(=O)CNC(=O)[C@H](CCCN=C(N)N)NC(=O)[C@@H](Cc3c[nH]cn3)NC(=O)CNC(=O)[C@@H](NC(=O)[C@@H](N)CCCN=C(N)N)C3(CCCCC3)SSC[C@@H](C(=O)N[C@@H](CCCN=C(N)N)C(=O)O)NC(=O)[C@H](CCCN=C(N)N)NC2=O)cc1
0.69 µM	–	–	CC(C)[C@H]1NC(=O)[C@H](CC(=O)O)NC(=O)CNC(=O)[C@H](CCCN=C(N)N)NC(=O)[C@@H](Cc2c[nH]cn2)NC(=O)CNC(=O)[C@@H](N)CCC/N=C(/N)NC(=O)[C@H](N)C2(CCCCC2)SSC[C@@H](C(=O)N[C@@H](CCCN=C(N)N)C(=O)O)NC(=O)[C@H](CCCN=C(N)N)NC1=O
–	3.46 µM	–	COc1ccc(C[C@@H]2NC(=O)[C@H](CC(=O)O)NC(=O)CNC(=O)[C@H](CCCNC(=N)N)NC(=O)[C@@H]3CCCN3C(=O)[C@H](CC(N)=O)NC(=O)[C@@H](NC(C)=O)CSSC[C@@H](C(N)=O)NC(=O)[C@H](CCCNC(N)=O)NC2=O)cc1
–	7.7 µM	–	COc1ccc(C[C@@H]2NC(=O)[C@H](CC(=O)O)NC(=O)CNC(=O)[C@H](CCCNC(=N)N)NC(=O)[C@@H]3CCCN3C(=O)[C@H](CC(N)=O)NC(=O)[C@@H](NC(C)=O)CSSC[C@@H](C(N)=O)NC(=O)[C@H](CCCN)NC2=O)cc1
0.97 µM	–	–	NC(N)=NCCC[C@H](NC(=O)[C@@H]1CSSC2(CCCCC2)[C@H](NC(=O)[C@@H](N)CCCN=C(N)N)C(=O)NCC(=O)N[C@@H](Cc2c[nH]cn2)C(=O)N[C@@H](CCCN=C(N)N)C(=O)NCC(=O)N[C@@H](CC(=O)O)C(=O)N[C@@H](Cc2ccc(O)cc2)C(=O)N[C@@H](CCCN=C(N)N)C(=O)N1)C(=O)O
–	3 µM	–	COc1ccc(C[C@@H]2NC(=O)[C@H](CC(=O)O)NC(=O)CNC(=O)[C@H](CCCN=C(N)N)NC(=O)[C@@H]3CCCN3C(=O)[C@H](CC(N)=O)NC(=O)CCSSC[C@@H](C(N)=O)NC(=O)[C@H](CCCN=C(N)N)NC2=O)cc1
–	8.85 µM	–	COc1ccc(C[C@@H]2NC(=O)[C@H](CC(=O)O)NC(=O)CNC(=O)[C@H](CCCNC(=N)N)NC(=O)[C@@H]3CCCN3C(=O)[C@H](CC(N)=O)NC(=O)[C@@H](NC(C)=O)CSSC[C@@H](C(N)=O)NC(=O)[C@H](C)NC2=O)cc1
–	2.34 µM	–	COc1ccc(C[C@@H]2NC(=O)[C@H](CC(=O)O)NC(=O)CNC(=O)[C@H](CCCN=C(N)N)NC(=O)[C@@H]3CCCN3C(=O)[C@H](CC(N)=O)NC(=O)[C@@H](NC(C)=O)C3(CCCCC3)SSC[C@@H](C(N)=O)NC(=O)[C@H](CCCN=C(N)N)NC2=O)cc1 [listing 1 of 2 here]
–	9.9 µM	–	CC[C@H](C)[C@@H]1NC(=O)[C@@H](NC(=O)[C@@H](N)CCCN=C(N)N)C2(CCCCC2)SSC[C@@H](C(=O)N[C@@H](CCCN=C(N)N)C(=O)O)NC(=O)[C@H](CCCN=C(N)N)NC(=O)[C@H](Cc2ccc(OC)cc2)NC(=O)[C@H](CC(=O)O)NC(=O)CNC(=O)[C@H](CCCN=C(N)N)NC(=O)[C@H](Cc2c[nH]cn2)NC1=O
–	1.7 µM	–	COc1ccc(C[C@@H]2NC(=O)[C@H](CC(=O)O)NC(=O)CNC(=O)[C@H](CCCNC(=N)N)NC(=O)[C@@H]3CCCN3C(=O)CNC(=O)[C@@H](NC(=O)[C@@H](N)CCCNC(=N)N)C3(CCCCC3)SSC[C@@H](C(=O)N[C@@H](CCCNC(=N)N)C(=O)O)NC(=O)[C@H](CCCNC(=N)N)NC2=O)cc1
0.48 µM	–	–	CCCCOc1ccc(C[C@@H]2NC(=O)[C@H](CC(=O)O)NC(=O)CNC(=O)[C@H](CCCN=C(N)N)NC(=O)[C@@H]3CCCN3C(=O)[C@H]([C@@H](C)CC)NC(=O)[C@@H](NC(C)=O)CSSC[C@@H](C(N)=O)NC(=O)[C@H](CCCN=C(N)N)NC2=O)cc1
